Activity calls are given as the source filed them. Rule as the data show it, unless noted: active = inhibition above about 30%; inactive = the rest.
Experiments:
[1] = SK-BR-3 cell growth inhibitors, pilot screen, 24 h, human (AID 572;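 active = viability at or below 10% of carrier control in both of two separate runs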;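 also: compound exposure lasted between 18 and 24 h rather than exactly 24 h; 100% = carrier-treated control wells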); details: SK-BR-3 viability, CellTiter-Glo luminescence, at 10 µM, stronger effect = lower value
[2] = HUVEC growth inhibition – cell-based, human, primary screen (AID 575;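 active = viability at or below 30% in both replicate assays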;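 also: 100% = median of untreated cell wells with 0.1% DMSO on each plate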); details: HUVEC proliferation, CellTiter-Glo luminescence, 72 h; at 10 µM; stronger effect = lower value
Outline: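 material = primary HUVEC, no more than 12 passages | input = 1250 cells per well | controls = vehicle and MePR control wells | measured by = CTG luminescence | times = 72 h compound incubation | format = collagen-coated 384-well format | read-out = % viability vs DMSO wells | doses = single 10 µM dose, 0.1% DMSO, from 5x medium stock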

[3] = growth inhibitors of H69AR lung tumor, primary screen, human, duplicate replicates (AID 580;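 active = viability at or under a set limit in both replicates, limit being median viability minus 3 SD, cut at about 48% in these data, passing the limit was not always enough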;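 also: 100% = mean luminescence of untreated wells and 0% = no signal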); details: H69AR lung tumor cells viability, ATP luminescence, 72 h; at 10 µM; stronger effect = lower value
[4] = reversal of MRP1-mediated doxorubicin resistance, pilot screen, H69AR cells, doxorubicin co-treatment (AID 601;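 active = viability loss from added drug above about 55%, and viability with drug at most 40%, in both replicates, limit read from the data, passing the limit was not always enough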); details: CellTiter-Glo, 72 h, at 10 µM; for differential viability (reversal): stronger effect = higher value
[5] = 384-well plate pilot, post-Golgi transport modulator project, inhibition of yeast transport mutant growth (AID 636; in the data active = inhibition above about 31%); details: absorbance 615 nm, about 18 h, stronger effect = higher value
[6] = growth suppression of yeast trafficking mutant, preliminary HTS, modulators of trafficking downstream of Golgi apparatus project, 1536-format plate, OD 615 nm (AID 637); details: yeast transport mutant growth, absorbance 615 nm, 18 h; stronger effect = higher value
[7] = H69AR cells + 2 uM doxorubicin, measured here: viability with 2 uM doxorubicin, stronger effect = lower value
[8] = H69AR cells, compound alone cytotoxicity

SMILES: NCCCCCc1nnc(SC/C=C/c2ccccc2)o1
- viability [1]: 99% (inactive)
- viability [2]: 73.8% (inactive)
- viability [3]: 89.9% (inactive)
- differential viability (reversal) ([4]; H69AR cells + 2 uM doxorubicin): 3.04% (inactive)
- viability [4, 7]: 86.9%
- viability [4, 8]: 89.9%
- inhibition [5]: -6.85% (inactive)
- inhibition [6]: 18.2% (inactive)

SMILES: Cc1ccc(NC(=O)CSC2=C(C#N)C(c3ccc4c(c3)OCO4)CC(=O)N2)cc1C (centres undefined)
- viability [1]: 64% (inactive)
- viability [2]: 92.9% (inactive)
- viability [3]: 88.6% (inactive)
- differential viability (reversal) ([4]; H69AR cells + 2 uM doxorubicin): -4.82% (inactive)
- viability [4, 7]: 93.4%
- viability [4, 8]: 88.6%
- inhibition [5]: 7.7% (inactive)
- inhibition [6]: -2.55% (inactive)

SMILES: CCC(CC)C1C(C#N)=C(N)Oc2n[nH]c(C)c21 (centres undefined)
- viability [1]: 85% (inactive)
- viability [2]: 91.9% (inactive)
- viability [3]: 24.9% (active)
- differential viability (reversal) ([4]; H69AR cells + 2 uM doxorubicin): -44.6% (inactive)
- viability [4, 7]: 69.6%
- viability [4, 8]: 24.9%
- inhibition [5]: -6.22% (inactive)
- inhibition [6]: -0.18% (inactive)

SMILES: COc1ccc(NS(=O)(=O)c2ccc(N)cc2)nn1
- viability [1]: 91% (inactive)
- viability [2]: 100% (inactive)
- viability [3]: 104% (inactive)
- differential viability (reversal) ([4]; H69AR cells + 2 uM doxorubicin): 8.44% (inactive)
- viability [4, 7]: 95.3%
- viability [4, 8]: 104%
- inhibition [5]: -0.78% (inactive)
- inhibition [6]: 0% (inactive)

SMILES: CCOC(=O)c1ccc(COC(=O)c2cc3ccccc3oc2=O)o1
- viability [1]: 114% (inactive)
- viability [2]: 114% (inactive)
- viability [3]: 114% (inactive)
- differential viability (reversal) ([4]; H69AR cells + 2 uM doxorubicin): 20.8% (inactive)
- viability [4, 7]: 93.1%
- viability [4, 8]: 114%
- inhibition [5]: -5.89% (inactive)
- inhibition [6]: 0.65% (inactive)

SMILES: Cc1ccc(C(O)c2nc3ccccc3n2C(C)C)cc1 (centres undefined)
- viability [1]: 62% (inactive)
- viability [2]: 101% (inactive)
- viability [3]: 91.5% (inactive)
- differential viability (reversal) ([4]; H69AR cells + 2 uM doxorubicin): 3.7% (inactive)
- viability [4, 7]: 87.8%
- viability [4, 8]: 91.5%
- inhibition [5]: -7.53% (inactive)
- inhibition [6]: -5.82% (inactive)

SMILES: Cc1cc(C)c(NC2=NCC(=O)N2C2CCCCC2)c(C)c1
- viability [1]: 106% (inactive)
- viability [2]: 107% (inactive)
- viability [3]: 86.3% (inactive)
- differential viability (reversal) ([4]; H69AR cells + 2 uM doxorubicin): -5.14% (inactive)
- viability [4, 7]: 91.5%
- viability [4, 8]: 86.3%
- inhibition [5]: -7.53% (inactive)
- inhibition [6]: -3.09% (inactive)

SMILES: O=C(NCN1CCCCC1)c1cccnc1
- viability [1]: 134% (inactive)
- viability [2]: 102% (inactive)
- viability [3]: 106% (inactive)
- differential viability (reversal) ([4]; H69AR cells + 2 uM doxorubicin): -0.935% (inactive)
- viability [4, 7]: 107%
- viability [4, 8]: 106%
- inhibition [5]: -3.9% (inactive)
- inhibition [6]: 6.07% (inactive)

SMILES: Cc1nn(C)c(C)c1NC(=O)CSc1nc(Cc2ccccc2)nc2c1cnn2-c1ccccc1
- viability [1]: 116% (inactive)
- viability [2]: 88% (inactive)
- viability [3]: 78.8% (inactive)
- differential viability (reversal) ([4]; H69AR cells + 2 uM doxorubicin): 0.07% (inactive)
- viability [4, 7]: 78.7%
- viability [4, 8]: 78.8%
- inhibition [5]: -2.05% (inactive)
- inhibition [6]: 5.48% (inactive)

SMILES: Cc1ccc(-n2ncc3c(=O)n(CC(=O)N4CCCc5ccccc54)cnc32)cc1C
- viability [1]: 82% (inactive)
- viability [2]: 60.5% (inactive)
- viability [3]: 90.8% (inactive)
- differential viability (reversal) ([4]; H69AR cells + 2 uM doxorubicin): -10% (inactive)
- viability [4, 7]: 101%
- viability [4, 8]: 90.8%
- inhibition [5]: 6.08% (inactive)
- inhibition [6]: -2.73% (inactive)

SMILES: CC(=O)N1CCc2cc(S(=O)(=O)NCCC(=O)NC3CCCc4ccccc43)ccc21 (centres undefined)
- viability [1]: 113% (inactive)
- viability [2]: 112% (inactive)
- viability [3]: 88.9% (inactive)
- differential viability (reversal) ([4]; H69AR cells + 2 uM doxorubicin): -1.16% (inactive)
- viability [4, 7]: 90%
- viability [4, 8]: 88.9%
- inhibition [5]: -4% (inactive)
- inhibition [6]: -3.27% (inactive)

SMILES: Cc1cc(C)nc(N2CCC(C(=O)Nc3ccc(Oc4ccccc4)cc3)CC2)n1
- viability [1]: 67% (inactive)
- viability [2]: 105% (inactive)
- viability [3]: 88.9% (inactive)
- differential viability (reversal) ([4]; H69AR cells + 2 uM doxorubicin): 0.65% (inactive)
- viability [4, 7]: 88.2%
- viability [4, 8]: 88.9%
- inhibition [5]: -8.36% (inactive)
- inhibition [6]: 1.09% (inactive)

SMILES: CC(=O)N1CN(C2CCCC2)Cc2c1sc1c2CCCC1
- viability [1]: 95% (inactive)
- viability [2]: 103% (inactive)
- viability [3]: 101% (inactive)
- differential viability (reversal) ([4]; H69AR cells + 2 uM doxorubicin): -16% (inactive)
- viability [4, 7]: 117%
- viability [4, 8]: 101%
- inhibition [5]: -8.22% (inactive)
- inhibition [6]: 0.36% (inactive)

SMILES: OCC(O)CN1CCN(c2ccccc2)CC1 (centres undefined)
- viability [1]: 119% (inactive)
- viability [2]: 100% (inactive)
- viability [3]: 92.9% (inactive)
- differential viability (reversal) ([4]; H69AR cells + 2 uM doxorubicin): -1.6% (inactive)
- viability [4, 7]: 94.5%
- viability [4, 8]: 92.9%
- inhibition [5]: 1.95% (inactive)
- inhibition [6]: 3.83% (inactive)

SMILES: CC(=O)OCC(=O)[C@@]1(O)CC[C@H]2[C@@H]3CCC4=CC(=O)CC[C@]4(C)[C@H]3C(=O)C[C@@]21C
- viability [1]: 108% (inactive)
- viability [2]: 95.9% (inactive)
- viability [3]: 104% (inactive)
- differential viability (reversal) ([4]; H69AR cells + 2 uM doxorubicin): 8.62% (inactive)
- viability [4, 7]: 95.2%
- viability [4, 8]: 104%
- inhibition [5]: -4.55% (inactive)
- inhibition [6]: -1.33% (inactive)

SMILES: Cn1nc(CC(=O)Nc2ccc(N3CCN(C(=O)OC(C)(C)C)CC3)cc2)c2ccccc2c1=O
- viability [1]: 84% (inactive)
- viability [2]: 9.25% (active)
- viability [3]: 1.72% (active)
- differential viability (reversal) ([4]; H69AR cells + 2 uM doxorubicin): -3.22% (inactive)
- viability [4, 7]: 4.94%
- viability [4, 8]: 1.72%
- inhibition [5]: -1.82% (inactive)
- inhibition [6]: -4.26% (inactive)

SMILES: COC(=O)c1[nH]c(C)c(/C(O)=C2\C(=O)C(=O)N(CCN3CCOCC3)C2c2cccs2)c1C (centres undefined)
- viability [1]: 105% (inactive)
- viability [2]: 76.5% (inactive)
- viability [3]: 17.3% (active)
- differential viability (reversal) ([4]; H69AR cells + 2 uM doxorubicin): -54.5% (inactive)
- viability [4, 7]: 71.8%
- viability [4, 8]: 17.3%
- inhibition [5]: -2.3% (inactive)
- inhibition [6]: 13.1% (inactive)

SMILES: Clc1ccccc1CN1CCc2sccc2C1
- viability [1]: 95% (inactive)
- viability [2]: 78.2% (inactive)
- viability [3]: 99% (inactive)
- differential viability (reversal) ([4]; H69AR cells + 2 uM doxorubicin): 19.9% (inactive)
- viability [4, 7]: 79.1%
- viability [4, 8]: 99%
- inhibition [5]: 1.95% (inactive)
- inhibition [6]: 8.17% (inactive)

SMILES: COc1ccc(OC)c(NC(=O)C23CCC(C)(C(=O)C2)C3(C)C)c1 (centres undefined)
- viability [1]: 72% (inactive)
- viability [2]: 101% (inactive)
- viability [3]: 102% (inactive)
- differential viability (reversal) ([4]; H69AR cells + 2 uM doxorubicin): -0.69% (inactive)
- viability [4, 7]: 103%
- viability [4, 8]: 102%
- inhibition [5]: -6.3% (inactive)
- inhibition [6]: -2.73% (inactive)

SMILES: N=c1nc(N2CCCCC2)cc(N)n1O
- viability [1]: 96% (inactive)
- viability [2]: 89.3% (inactive)
- viability [3]: 99.8% (inactive)
- differential viability (reversal) ([4]; H69AR cells + 2 uM doxorubicin): 7.85% (inactive)
- viability [4, 7]: 92%
- viability [4, 8]: 99.8%
- inhibition [5]: -1.17% (inactive)
- inhibition [6]: -1.83% (inactive)

SMILES: COCCc1ccc(OCC(O)CNC(C)C)cc1 (centres undefined)
- viability [1]: 117% (inactive)
- viability [2]: 70.4% (inactive)
- viability [3]: 98.3% (inactive)
- differential viability (reversal) ([4]; H69AR cells + 2 uM doxorubicin): -7.28% (inactive)
- viability [4, 7]: 106%
- viability [4, 8]: 98.3%
- inhibition [5]: -2.86% (inactive)
- inhibition [6]: 1.33% (inactive)

SMILES: CCCC(=O)Nc1cnc(NC(=O)c2cccc(F)c2)cc1C
- viability [1]: 86% (inactive)
- viability [2]: 90.3% (inactive)
- viability [3]: 88.7% (inactive)
- differential viability (reversal) ([4]; H69AR cells + 2 uM doxorubicin): 6.15% (inactive)
- viability [4, 7]: 82.6%
- viability [4, 8]: 88.7%
- inhibition [5]: 2.47% (inactive)
- inhibition [6]: 2.95% (inactive)

SMILES: CC1=Nn2c(nnc2-c2ccc(F)cc2)SC1
- viability [1]: 85% (inactive)
- viability [2]: 97% (inactive)
- viability [3]: 97.2% (inactive)
- differential viability (reversal) ([4]; H69AR cells + 2 uM doxorubicin): 0.585% (inactive)
- viability [4, 7]: 96.6%
- viability [4, 8]: 97.2%
- inhibition [5]: -5.14% (inactive)
- inhibition [6]: -2.55% (inactive)

Reference: PubChem BioAssay
